Where “and” joins values, the source holds several entries; their conditions need not be identical. Equal values may be shown once.
Columns and labels:
KCNQ2 channels [1] = biological target: T1, KCNQ2 channels (Homo sapiens, UniProt O43526); experiment: IonWorks automated electrophysiology; format: cell-based; conditions: IW EC50, KCNQ2 (enhancement of KCNQ2 currents), -10 mV step potential
Summary of the method: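 Perforated-patch population clamp (IonWorks Quattro) on CHO cells stably expressing KCNQ2. Cells were freshly detached and seeded at 7000 cells/well in HEPES/glucose saline at pH 7.4, then perforated with 50 μg/mL amphotericin B in KCl/K-gluconate internal solution at pH 7.2. Steady-state current at the end of a 2000 ms depolarizing step was read before and after 3 min compound, as % change per well. Dosing was 8 points, 3-fold from 30 μM, in quadruplicate. Conductance was current divided by driving force; ΔV1/2 came from the same cells.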

KCNQ4 [2] = biological target: T2, KCNQ4 (Homo sapiens, UniProt P56696); experiment: Tl+ flux assay, KCNQ4; format: cell-based; conditions: versus KCNQ2, Tl+ flux assay
CYP2D6 = CYP2D6 (Homo sapiens, UniProt P10635); experiment: CYP450 inhibition, CYP2D6; format: in vitro ADME
Sequence of CYP2D6 (P10635 whole entry): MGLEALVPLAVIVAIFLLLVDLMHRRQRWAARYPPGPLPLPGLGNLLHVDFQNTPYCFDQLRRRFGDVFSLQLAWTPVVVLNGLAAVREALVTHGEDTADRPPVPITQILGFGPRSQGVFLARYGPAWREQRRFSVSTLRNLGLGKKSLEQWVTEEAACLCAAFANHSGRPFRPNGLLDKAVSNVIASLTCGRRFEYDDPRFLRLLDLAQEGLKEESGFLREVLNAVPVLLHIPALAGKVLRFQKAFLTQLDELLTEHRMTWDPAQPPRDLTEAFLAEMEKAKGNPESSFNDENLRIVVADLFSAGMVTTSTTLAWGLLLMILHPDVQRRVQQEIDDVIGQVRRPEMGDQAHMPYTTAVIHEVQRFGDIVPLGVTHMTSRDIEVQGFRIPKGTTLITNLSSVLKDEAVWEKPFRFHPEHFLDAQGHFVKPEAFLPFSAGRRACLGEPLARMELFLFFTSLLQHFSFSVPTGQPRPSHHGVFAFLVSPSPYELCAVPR

KCNQ3 = KCNQ3 (Homo sapiens, UniProt O43525); experiment: Tl+ flux assay, KCNQ3; format: cell-based
CYP2C9 = CYP2C9 (Homo sapiens, UniProt P11712); experiment: CYP450 inhibition, CYP2C9; format: in vitro ADME
Sequence of CYP2C9 (P11712 whole entry): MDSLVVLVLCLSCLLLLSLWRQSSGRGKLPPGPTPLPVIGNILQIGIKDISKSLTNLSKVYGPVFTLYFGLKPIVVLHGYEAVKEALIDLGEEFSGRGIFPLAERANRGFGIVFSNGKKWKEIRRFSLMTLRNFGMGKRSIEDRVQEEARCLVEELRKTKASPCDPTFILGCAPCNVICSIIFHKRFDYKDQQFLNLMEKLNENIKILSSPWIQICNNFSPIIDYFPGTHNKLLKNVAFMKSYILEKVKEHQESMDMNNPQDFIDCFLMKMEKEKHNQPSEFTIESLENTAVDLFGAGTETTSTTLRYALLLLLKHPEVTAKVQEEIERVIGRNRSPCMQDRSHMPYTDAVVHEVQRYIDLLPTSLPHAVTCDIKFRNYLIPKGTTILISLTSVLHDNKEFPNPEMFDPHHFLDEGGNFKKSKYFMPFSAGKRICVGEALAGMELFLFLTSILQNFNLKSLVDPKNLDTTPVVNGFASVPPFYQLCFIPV

CYP3A4 = CYP3A4 (Homo sapiens, UniProt P08684); experiment: CYP450 inhibition, CYP3A4; format: in vitro ADME
Sequence of CYP3A4 (P08684 whole entry): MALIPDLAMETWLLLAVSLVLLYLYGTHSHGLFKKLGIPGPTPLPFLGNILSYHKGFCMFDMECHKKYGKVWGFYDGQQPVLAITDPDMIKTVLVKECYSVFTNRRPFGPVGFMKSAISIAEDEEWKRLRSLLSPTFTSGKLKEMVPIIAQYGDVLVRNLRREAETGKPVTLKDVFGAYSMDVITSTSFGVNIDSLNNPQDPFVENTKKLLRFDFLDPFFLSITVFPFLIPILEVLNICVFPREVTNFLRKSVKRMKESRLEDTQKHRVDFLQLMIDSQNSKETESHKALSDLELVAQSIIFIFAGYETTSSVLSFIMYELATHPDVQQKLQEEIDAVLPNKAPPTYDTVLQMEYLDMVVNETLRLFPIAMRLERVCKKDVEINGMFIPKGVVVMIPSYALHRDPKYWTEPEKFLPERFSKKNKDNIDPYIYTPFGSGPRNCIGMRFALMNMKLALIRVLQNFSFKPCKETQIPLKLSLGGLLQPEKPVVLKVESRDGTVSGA

KCNQ2/KCNQ3 = KCNQ2/KCNQ3 (Homo sapiens, UniProt O43525+O43526); experiment: IonWorks automated electrophysiology, KCNQ2/KCNQ3; format: cell-based
Summary of the method: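 KCNQ2/KCNQ3-expressing cells on IonWorks population patch clamp, perforated with 50 μg/mL amphotericin B, extracellular pH 7.4 and internal pH 7.2. The KCNQ2 voltage protocol was used: a 2000 ms depolarizing step, with steady-state current read at step end before and 3 min after compound. Wells needed >100 pA current and >30 MΩ seal. Dosing was 8 points, 3-fold from 30 μM, in quadruplicate.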

KCNQ2 channels [3] = biological target: T1, KCNQ2 channels; experiment: Thallium-based fluorescence; format: cell-based; conditions: 10-point CRC
Summary of the method: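 Thallium influx read with FluxOR dye. Cells were plated at 6500/well on poly-D-lysine, cultured overnight at 37 °C and 5% CO2, and dye-loaded 90 min at room temperature in the dark. Assay buffer was HBSS with 5.8 mM K+, with 20 min compound preincubation. Stimulus brought final K+ to 15.8 mM and Tl+ to 5 mM. Reading was at 1 Hz for 10 s baseline plus 110 s; ΔF/F0 over 120 s was normalized to activator and buffer controls.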

KCNQ1 [4] = biological target: T3, KCNQ1 (Homo sapiens, UniProt P51787); experiment: IonWorks automated electrophysiology, KCNQ1; format: cell-based
Summary of the method: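 KCNQ1 cells in IonWorks perforated-patch mode (50 μg/mL amphotericin B), with extracellular saline at pH 7.4. Cells were depolarized to +40 mV from the holding potential, and current was measured during the +40 mV step before and 3 min after compound. No liquid junction correction was applied; sampling was 0.625 kHz. EC50 came from 8-point, 3-fold dilutions from 30 μM, in quadruplicate.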

[5] = system: 68 GPCRs, ion channels and transporters; experiment: Ricerca Lead Profiling Screen; format: binding; conditions: 10 μM
hERG = hERG (Homo sapiens, UniProt Q12809); experiment: IonWorks automated electrophysiology, hERG; format: cell-based
Sequence of hERG (Q12809 whole entry): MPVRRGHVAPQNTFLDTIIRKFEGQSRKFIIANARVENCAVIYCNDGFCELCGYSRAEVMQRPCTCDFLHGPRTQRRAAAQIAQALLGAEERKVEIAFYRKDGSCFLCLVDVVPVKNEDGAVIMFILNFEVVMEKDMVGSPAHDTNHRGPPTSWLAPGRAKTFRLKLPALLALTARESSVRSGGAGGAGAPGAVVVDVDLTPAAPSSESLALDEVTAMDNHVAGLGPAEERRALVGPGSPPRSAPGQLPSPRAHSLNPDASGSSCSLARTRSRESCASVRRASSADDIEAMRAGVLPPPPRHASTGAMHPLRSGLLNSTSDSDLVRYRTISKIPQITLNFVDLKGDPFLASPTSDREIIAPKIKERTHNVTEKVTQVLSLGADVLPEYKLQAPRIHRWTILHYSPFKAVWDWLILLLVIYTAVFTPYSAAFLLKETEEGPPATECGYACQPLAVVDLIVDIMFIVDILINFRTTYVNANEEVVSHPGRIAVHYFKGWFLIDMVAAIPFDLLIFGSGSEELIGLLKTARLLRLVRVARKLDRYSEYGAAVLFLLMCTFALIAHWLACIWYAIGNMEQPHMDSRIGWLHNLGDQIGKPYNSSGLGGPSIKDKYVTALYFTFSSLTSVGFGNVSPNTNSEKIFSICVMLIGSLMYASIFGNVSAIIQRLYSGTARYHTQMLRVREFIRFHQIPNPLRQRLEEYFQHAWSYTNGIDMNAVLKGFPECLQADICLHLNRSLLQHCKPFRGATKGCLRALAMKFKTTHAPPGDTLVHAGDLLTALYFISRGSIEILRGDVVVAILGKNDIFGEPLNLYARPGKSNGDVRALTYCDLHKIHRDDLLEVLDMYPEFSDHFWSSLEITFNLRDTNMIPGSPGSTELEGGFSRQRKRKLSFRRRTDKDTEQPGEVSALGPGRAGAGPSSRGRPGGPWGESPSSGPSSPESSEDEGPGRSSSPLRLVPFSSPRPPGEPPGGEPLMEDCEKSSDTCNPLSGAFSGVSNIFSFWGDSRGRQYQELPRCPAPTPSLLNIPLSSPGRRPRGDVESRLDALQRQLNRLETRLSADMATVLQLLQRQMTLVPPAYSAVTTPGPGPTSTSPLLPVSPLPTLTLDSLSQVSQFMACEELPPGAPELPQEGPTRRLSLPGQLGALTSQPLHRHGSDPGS

Kir2.1 = biological target: T4, Kir2.1 (Homo sapiens, UniProt P63252); experiment: Tl+ flux assay, Kir2.1; format: cell-based
T4 sequence (P63252 1-427): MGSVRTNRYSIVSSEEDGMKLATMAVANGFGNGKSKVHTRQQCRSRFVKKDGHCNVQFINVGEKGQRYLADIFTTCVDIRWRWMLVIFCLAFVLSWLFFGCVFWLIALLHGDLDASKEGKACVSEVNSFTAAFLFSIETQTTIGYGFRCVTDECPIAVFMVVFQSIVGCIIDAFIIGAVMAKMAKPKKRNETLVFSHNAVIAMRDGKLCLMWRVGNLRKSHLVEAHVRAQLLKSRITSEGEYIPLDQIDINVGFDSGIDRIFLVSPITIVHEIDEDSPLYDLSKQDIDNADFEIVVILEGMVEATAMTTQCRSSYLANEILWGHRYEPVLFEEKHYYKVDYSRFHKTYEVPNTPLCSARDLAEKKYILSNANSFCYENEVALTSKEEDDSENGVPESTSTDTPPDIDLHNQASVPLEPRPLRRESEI

CYP1A2 = biological target: T5, CYP1A2 (Homo sapiens, UniProt P05177); experiment: CYP450 inhibition, CYP1A2; format: in vitro ADME
T5 sequence (P05177 1-516): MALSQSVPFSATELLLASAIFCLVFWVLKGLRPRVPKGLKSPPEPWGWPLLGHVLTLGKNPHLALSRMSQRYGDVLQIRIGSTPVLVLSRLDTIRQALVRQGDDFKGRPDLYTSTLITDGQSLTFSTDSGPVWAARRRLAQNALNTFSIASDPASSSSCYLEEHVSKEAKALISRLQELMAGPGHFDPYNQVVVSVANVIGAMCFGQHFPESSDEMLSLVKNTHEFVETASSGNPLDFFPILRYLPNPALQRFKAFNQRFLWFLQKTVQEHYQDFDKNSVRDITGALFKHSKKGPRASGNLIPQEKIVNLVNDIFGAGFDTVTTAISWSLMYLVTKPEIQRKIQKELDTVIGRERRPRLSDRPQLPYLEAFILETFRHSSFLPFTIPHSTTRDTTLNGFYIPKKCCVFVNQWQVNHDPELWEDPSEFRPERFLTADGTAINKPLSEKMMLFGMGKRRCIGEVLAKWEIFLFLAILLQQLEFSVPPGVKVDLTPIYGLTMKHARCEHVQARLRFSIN

KCNQ1 [6] = biological target: T3, KCNQ1; experiment: Tl+ flux assay, KCNQ1; format: cell-based
KCNQ5 = KCNQ5 (Homo sapiens, UniProt Q9NR82); experiment: Tl+ flux assay, KCNQ5; format: cell-based
KCNQ1/KCNE1 [7] = biological target: T6, KCNQ1/KCNE1 (Homo sapiens, UniProt P51787); experiment: Tl+ flux assay, KCNQ1/E1; format: cell-based
KCNQ4 [8] = biological target: T2, KCNQ4; experiment: IonWorks automated electrophysiology, KCNQ4; format: cell-based; conditions: versus KCNQ2, IonWorks
[9] = Snapshot in vivo PK study, plasma and brain levels after IP administration; conditions: 10 mg/kg
KCNQ1/KCNE1 [10] = biological target: T6, KCNQ1/KCNE1; experiment: IonWorks automated electrophysiology, KCNQ1/KCNE1; format: cell-based
Summary of the method: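 KCNQ1/KCNE1 cells in IonWorks perforated patch (50 μg/mL amphotericin B) at pH 7.4 extracellular. The protocol was a 3000 ms depolarizing step to +40 mV, then a 500 ms hyperpolarizing step. Steady-state current at +40 mV was read before and after 3 min compound exposure. Concentration-response was 8 points, 3-fold from 30 μM, in quadruplicate; sampling was 0.625 kHz.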

EC50 (KCNQ2 channels [1]): 0.23 µM
Fold selectivity (Tl+), KCNQ4 (KCNQ4 [2]): 6.7 fold
IC50 (CYP2D6): > 30 µM
EC50 (KCNQ3): > 30 µM
Fold selectivity (Tl+), KCNQ3 (KCNQ3; versus KCNQ2, Tl+ flux assay): >80 fold
IC50 (CYP2C9): > 30 µM
IC50 (CYP3A4): > 30 µM
EC50 (KCNQ2/KCNQ3): 0.37 µM
Fold selectivity (IW), KCNQ2/3 (KCNQ2/KCNQ3; versus KCNQ2, IonWorks): 1 fold
maximal increase in Tl+ influx, KCNQ2 (KCNQ2 channels [3]): 56%
EC50 (KCNQ2 channels [3]; Tl+ EC50, KCNQ2, fluorescent Tl+ influx assay): 0.359 µM and 0.36 µM
EC50 (KCNQ1 [4]): > 30 µM
inhibition of radio ligand binding, panel of 68 GPCRs, ion channels and transporters [5]: ≤ 50%
EC50 (Kir2.1): > 10 µM
Fold selectivity (Tl+), Kir2.1 (Kir2.1; versus KCNQ2, Tl+ flux assay): >27 fold
IC50 (CYP1A2): > 30 µM
EC50 (KCNQ1 [6]): > 30 µM
EC50 (KCNQ5): > 30 µM
Fold selectivity (Tl+), KCNQ5 (KCNQ5; versus KCNQ2, Tl+ flux assay): >80 fold
EC50 (KCNQ1/KCNE1 [7]): > 30 µM
Fold selectivity (IW), KCNQ4 (KCNQ4 [8]): 1.4 fold
concentration at 1 h ([9]; brain): 476 nM
concentration at 1 h ([9]; plasma): 1260 nM
EC50 (KCNQ1/KCNE1 [10]): > 30 µM
SMILES: Cc1cc(C)c(NC(=O)C2CC3CCC2C3)c(C)c1 (stereo not drawn) [compound 1, N-Mesitylbicyclo[2.2.1]heptane-2-carboxamide]
selectivity ratio at 3 min (KCNQ1 [4]; pH 7.4): > 80
EC50 (hERG): > 10 µM
selectivity ratio (hERG; human): > 28
selectivity ratio at 20 min (KCNQ1 [6]): > 80
selectivity ratio at 20 min (KCNQ1/KCNE1 [7]): > 80
selectivity ratio at 3 min (KCNQ1/KCNE1 [10]; pH 7.4): > 80

Reference: article PMC3223964 (ACS chemical neuroscience, 2011)
